Experiments:
Format in all cases: functional
Canis familiaris [1] = assay: Antisecretory activity in histamine stimulated dogs following 5 mg/kg i.v. administration.; conditions: Canis lupus familiaris, route intravenous
How it was run: (§1)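 Adult mongrel dogs with surgically prepared Heidenhain pouches, acid secretion stimulated with histamine. Compound given intravenously (0.1-5 mg/kg range). Acid output reduction is expressed relative to the nondrug-treated control value in the same animal, each dog serving as its own control. Unless noted otherwise, one dog per compound. ED50 is the iv dose reducing acid output to 50% of control.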

Rattus norvegicus [2] = organism: Rattus norvegicus; assay: Cytoprotective activity in rats against the ethyl alcohol stimulated ulcers measured as effective dose
How it was run: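 Rats were dosed orally at 1–30 mg/kg, 30 min before an oral challenge of absolute ethanol. Ethanol-induced gastric lesions were scored 1 h later, and an effective dose was estimated.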

Rattus norvegicus [3] = assay: Antisecretory activity in pylorus ligated rats at a 40 mg/kg dose administered intraperitoneally; conditions: ip, route intraperitoneal
How it was run: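 Pylorus-ligated rats, six per compound and eight controls. Compound given intraperitoneally at 40 mg/kg at the time of ligation. Reduction in acid output measured over 4 h.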

Canis familiaris [4] = assay: Antisecretory activity in histamine stimulated dogs at 2 mg/kg dose administered intravenously; conditions: Canis lupus familiaris, route intravenous; how it was run: as §1
Canis familiaris [5] = assay: Antisecretory activity in histamine stimulated dogs at 2 mg/kg dose administered orally; conditions: Canis lupus familiaris, route oral
How it was run: (§2)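 Heidenhain pouch mongrel dogs, histamine-stimulated acid secretion. Compound given orally at 2–8 mg/kg. Reduction in acid output is relative to the same animal's own nondrug control, since histamine response depends on pouch size. Usually a single dog per compound. Oral ED50 is the dose reducing acid output to 50% of control.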

Canis familiaris [6] = assay: Antisecretory activity in histamine stimulated dogs at 4 mg/kg dose administered orally; conditions: Canis lupus familiaris, route oral; how it was run: as §2
Canis familiaris [7] = assay: Antisecretory activity in histamine stimulated dogs at 8 mg/kg dose administered orally; conditions: Canis lupus familiaris, route oral; how it was run: as §2

SMILES | inhibition in vivo at 5 mg/kg (Canis familiaris [1]) [%] | ED50 (Rattus norvegicus [2]) [mg/kg] | inhibition in vivo at 40 mg/kg (Rattus norvegicus [3]) [%] | inhibition in vivo at 2 mg/kg (Canis familiaris [4]) [%] | inhibition in vivo at 2 mg/kg (Canis familiaris [5]) [%] | inhibition in vivo at 4 mg/kg (Canis familiaris [6]) [%] | inhibition in vivo at 8 mg/kg (Canis familiaris [7]) [%]
CCCN(CCC)c1c(C)nc2c(OCc3ccccc3)cccn12 | 0 | 8.4 | 60 |  |  |  | 
Cc1nc2c(OCc3ccc(F)cc3)cccn2c1N |  | 4.8 | 95 | 95 | 55 | 60 | 93
Cc1nc2c(OCc3ccccc3)cccn2c1CCN |  |  | 63 | 6 |  |  | 9
CC(=O)Nc1c(C)nc2c(OCc3ccccc3)cccn12 |  | 4.6 | 93 | 24 |  |  | 44
COc1c(C)nc2c(OCc3ccccc3)cccn12 | 37 | 3.6 | 49 |  |  |  | 
CSc1c(C)nc2c(CCc3ccccc3)cccn12 | 0 | 8.5 | 28 |  |  |  | 
CNC(=O)Nc1c(C)nc2c(OCc3ccccc3)cccn12 | 27 | 3.5 | 22 |  |  |  | 
Cc1nc2c(OCc3ccc(C(F)(F)F)cc3)cccn2c1N |  | 6.5 | 78 | 0 |  |  | 8
CNc1c(C)nc2c(OCc3ccccc3)cccn12 |  | 9.8 | 55 |  |  |  | 
CCCNc1c(C)nc2c(OCc3ccccc3)cccn12 |  | 5.3 | 99 | 12 |  |  | 68
Cc1ccn2c(C)c(C)nc2c1OCc1ccccc1 |  | 16 | 92 | 70 |  |  | 35
Cc1nc2c(OCc3ccccc3F)cccn2c1N |  | 6.6 | 93 | 93 | 20 | 46 | 93
CCNc1c(C)nc2c(OCc3ccccc3)cccn12 | 70 | 3.5 | 95 | 32 |  |  | 68
Cc1nc2c(OCc3ccccc3)cccn2c1NC=O |  | 10 | 49 | 3 |  |  | 
Cc1nc2c(COc3ccccc3)cccn2c1N | 34 | 6.6 | 27 |  |  |  | 39
Cc1nc2ccc(CCc3ccccc3)cn2c1N |  | 5.7 | 52 | 6 |  |  | 0
CCCc1nc2c(OCc3ccccc3)cccn2c1N |  |  | 31 | 45 |  |  | 0
Cc1cc(OCc2ccccc2)c2nc(C)c(C)n2c1 |  | 8.2 | 86 | 45 |  | 0 | 71
Cc1nc2c(OCc3ccccc3)ccc(C)n2c1C |  | 8 | 26 | 13 |  |  | 
COC(=O)Nc1c(C)nc2c(OCc3ccccc3)cccn12 |  |  | 0 |  |  |  | 
Cc1nc2c(OCc3ccccc3)cccn2c1/N=C/N(C)C |  | 9.8 | 64 | 12 |  |  | 0
CCNc1c(C)nc2c(CCc3ccccc3)cccn12 | 11 | 5.2 | 78 |  |  |  | 65
Cc1cc(OCc2ccccc2)c2nc(C)c(N)n2c1 |  | 2.3 | 65 | 46 |  |  | 50
